ChEMBL document CHEMBL1123137 (J Med Chem, 1985)

Key:
[1] = HPLC capacity factor (k'); format: ADME
[2] = biological target: Adenosine receptor A2a (Canis lupus familiaris) (UniProt P11617); test: Molar potency ratio was evaluated
[3] = biological target: Albumin (Bos taurus, UniProt P02769); test: Serum albumin binding; conditions: cattle
Method in brief: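 Affinity for bovine serum albumin measured by Hummel–Dreyer method adapted for HPLC. Samples of BSA (0.25–2 g/dL) with 25 μM analogue in 0.1 M NaH2PO4, pH 7.4, were applied to an Aquapore OH-100 column equilibrated with 25 μM analogue in the same buffer. Effluent absorbance was read at 254 nm. Duplicate estimates were made at each of two BSA concentrations, usually 1 and 2 g/dL.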

Sequence of Albumin (P02769 whole entry): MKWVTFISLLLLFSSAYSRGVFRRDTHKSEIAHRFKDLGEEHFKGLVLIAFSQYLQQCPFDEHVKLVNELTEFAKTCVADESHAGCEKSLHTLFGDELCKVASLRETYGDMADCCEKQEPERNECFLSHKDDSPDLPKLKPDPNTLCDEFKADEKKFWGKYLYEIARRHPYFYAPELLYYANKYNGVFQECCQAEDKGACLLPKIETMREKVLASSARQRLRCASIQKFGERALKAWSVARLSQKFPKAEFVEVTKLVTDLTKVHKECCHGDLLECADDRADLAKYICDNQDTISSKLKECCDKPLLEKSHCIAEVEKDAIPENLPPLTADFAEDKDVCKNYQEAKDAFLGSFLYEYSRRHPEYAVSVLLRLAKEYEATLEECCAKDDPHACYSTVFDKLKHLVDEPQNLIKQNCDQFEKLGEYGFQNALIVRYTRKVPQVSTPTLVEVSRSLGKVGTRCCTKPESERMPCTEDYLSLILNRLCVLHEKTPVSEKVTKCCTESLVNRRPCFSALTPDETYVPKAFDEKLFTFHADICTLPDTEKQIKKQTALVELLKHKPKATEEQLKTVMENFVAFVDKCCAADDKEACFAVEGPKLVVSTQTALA
Sequence of Adenosine receptor A2a (Canis lupus familiaris) (P11617 whole entry, looked up): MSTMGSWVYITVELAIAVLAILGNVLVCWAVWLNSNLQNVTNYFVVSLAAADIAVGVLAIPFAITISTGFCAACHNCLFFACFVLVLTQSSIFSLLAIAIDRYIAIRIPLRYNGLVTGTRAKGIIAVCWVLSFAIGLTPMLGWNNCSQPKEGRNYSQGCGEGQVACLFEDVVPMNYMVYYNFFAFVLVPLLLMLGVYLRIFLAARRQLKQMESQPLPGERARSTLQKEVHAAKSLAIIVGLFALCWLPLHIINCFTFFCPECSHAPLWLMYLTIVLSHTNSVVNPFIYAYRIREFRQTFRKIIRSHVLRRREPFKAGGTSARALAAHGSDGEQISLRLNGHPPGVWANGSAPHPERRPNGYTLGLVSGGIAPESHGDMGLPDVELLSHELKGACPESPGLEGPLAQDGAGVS

CCCCC(C)Nc1ncnc2c1ncn2C1O[C@H](CO)[C@@H](O)[C@H]1O (stereo partly specified)
k' [1]: 4.46
MPR [2]: 0.56

CCNc1ncnc2c1ncn2C1O[C@H](CO)[C@@H](O)[C@H]1O (stereo partly specified)
k' [1]: 0.29
MPR [2]: 0.15

OC[C@H]1O[C@@H](n2cnc3c(Cl)ncnc32)[C@H](O)[C@@H]1O
MPR [2]: 0.023

CCCCCNc1ncnc2c1ncn2[C@@H]1O[C@H](CO)[C@@H](O)[C@H]1O
k' [1]: 3.08
MPR [2]: 0.36

C[C@@H](Nc1ncnc2c1ncn2[C@@H]1O[C@H](CO)[C@@H](O)[C@H]1O)[C@@H](O)c1ccccc1
k' [1]: 1.32
MPR [2]: 2.9

OC[C@H]1O[C@@H](n2cnc3c(N[C@@H]4C[C@H]4c4ccccc4)ncnc32)[C@H](O)[C@@H]1O
k' [1]: 2.43
MPR [2]: 0.31

OC[C@H]1O[C@@H](n2cnc3c(NC4CCCC4)ncnc32)[C@H](O)[C@@H]1O [N6-CYCLOPENTYLADENOSINE]
k' [1]: 1.25
MPR [2]: 1.8

OC[C@H]1O[C@@H](n2cnc3c(NC4C5CCC4CC5)ncnc32)[C@H](O)[C@@H]1O (stereo partly specified)
k' [1]: 3.5
MPR [2]: 0.39

OC[C@H]1O[C@@H](n2cnc3c(NC4CC5CCC4C5)ncnc32)[C@H](O)[C@@H]1O (stereo in doubt; 57) [listing 1 of 2 here]
k' [1]: 2.63

OC[C@H]1O[C@@H](n2cnc3c(NC4CC4)ncnc32)[C@H](O)[C@@H]1O
k' [1]: 0.2
MPR [2]: 0.38

CCCCCC(C)Nc1ncnc2c1ncn2C1O[C@H](CO)[C@@H](O)[C@H]1O (stereo partly specified)
k' [1]: 8.54
MPR [2]: 0.31

OC[C@H]1O[C@@H](n2cnc3/c(=N\OCc4ccccc4)[nH]cnc32)[C@H](O)[C@@H]1O
k' [1]: 1.04
MPR [2]: 0.42

OC[C@H]1OC(n2cnc3c(NCCC4CCCCC4)ncnc32)[C@H](O)[C@@H]1O (stereo partly specified)
k' [1]: 8.92
MPR [2]: 0.04

CC[C@H](C)Nc1ncnc2c1ncn2C1O[C@H](CO)[C@@H](O)[C@H]1O (single isomer, unassigned)
Amount bound [3]: 0.53 M/g
k' [1]: 0.96
MPR [2]: 2.6

CC1(Nc2ncnc3c2ncn3C2O[C@H](CO)[C@@H](O)[C@H]2O)CCCC1 (stereo partly specified)
k' [1]: 5.02
MPR [2]: 0.033

OC[C@H]1O[C@@H](n2cnc3c(NC4CCCCCC4)ncnc32)[C@H](O)[C@@H]1O
Amount bound [3]: 3.4 M/g
k' [1]: 4.04
MPR [2]: 0.18

OC[C@H]1O[C@@H](n2cnc3c(NC4CCC4)ncnc32)[C@H](O)[C@@H]1O
k' [1]: 0.2
MPR [2]: 1.6

CC(C)(Cc1ccccc1)Nc1ncnc2c1ncn2C1O[C@H](CO)[C@@H](O)[C@H]1O (stereo partly specified)
k' [1]: 7.43
MPR [2]: 0.011

OC[C@H]1OC(n2cnc3c(NCC4CCCCC4)ncnc32)[C@H](O)[C@@H]1O (stereo partly specified)
Amount bound [3]: 7.1 M/g
k' [1]: 4.67
MPR [2]: 0.14

Cc1ncnc2c1ncn2[C@@H]1O[C@H](CO)[C@@H](O)[C@H]1O
MPR [2]: 0.007

C[C@@H](Nc1ncnc2c1ncn2[C@@H]1O[C@H](CO)[C@@H](O)[C@H]1O)[C@H](O)c1ccccc1
k' [1]: 0.96
MPR [2]: 1.8

CCCC(CCC)Nc1ncnc2c1ncn2C1O[C@H](CO)[C@@H](O)[C@H]1O (stereo partly specified)
Amount bound [3]: 7.1 M/g
k' [1]: 5.57
MPR [2]: 0.81

CCCCCCC(C)Nc1ncnc2c1ncn2C1O[C@H](CO)[C@@H](O)[C@H]1O (stereo partly specified)
k' [1]: 16.88
MPR [2]: 0.052

CC(C)(C)CNc1ncnc2c1ncn2C1O[C@H](CO)[C@@H](O)[C@H]1O (stereo partly specified)
k' [1]: 2.5
MPR [2]: 0.064

NCCNc1ncnc2c1ncn2C1O[C@H](CO)[C@@H](O)[C@H]1O (stereo partly specified)
k' [1]: 0.11
MPR [2]: 0.072

COc1ncnc2c1ncn2[C@@H]1O[C@H](CO)[C@@H](O)[C@@H]1O
k' [1]: 0.16
MPR [2]: 0.004

OC[C@H]1O[C@@H](n2cnc3c(N[C@H]4C[C@@H]4c4ccccc4)ncnc32)[C@H](O)[C@@H]1O
k' [1]: 2.36
MPR [2]: 0.7

C[C@@H](CO)Nc1ncnc2c1ncn2C1O[C@H](CO)[C@@H](O)[C@H]1O (stereo partly specified)
k' [1]: 0.28
MPR [2]: 0.098

OC[C@H]1O[C@@H](n2cnc3c(NC4CC5CCC4C5)ncnc32)[C@H](O)[C@@H]1O (stereo in doubt; 57) [listing 2 of 2 here]
MPR [2]: 0.54

CCC(CNc1ncnc2c1ncn2C1O[C@H](CO)[C@@H](O)[C@H]1O)c1ccccc1 (stereo partly specified)
k' [1]: 5.89
MPR [2]: 3.3

CNc1ncnc2c1ncn2[C@@H]1O[C@H](CO)[C@@H](O)[C@H]1O
k' [1]: 0.07
MPR [2]: 0.05

NNc1ncnc2c1ncn2[C@@H]1O[C@H](CO)[C@@H](O)[C@H]1O
k' [1]: 0.14
MPR [2]: 0.046

C[C@@H](CNc1ncnc2c1ncn2[C@@H]1O[C@H](CO)[C@@H](O)[C@H]1O)c1ccccc1
k' [1]: 2.89
MPR [2]: 2.4

CC(C)C(Nc1ncnc2c1ncn2C1O[C@H](CO)[C@@H](O)[C@H]1O)C(C)C (stereo partly specified)
Amount bound [3]: 2.97 M/g
k' [1]: 1
MPR [2]: 0.75

C#CCNc1ncnc2c1ncn2C1O[C@H](CO)[C@@H](O)[C@H]1O (stereo partly specified)
k' [1]: 0.21
MPR [2]: 0.23

OC[C@H]1O[C@@H](n2cnc3c(NC4CC5CCC4C5)ncnc32)[C@H](O)[C@@H]1O (stereo in doubt; 58) [listing 1 of 2 here]
MPR [2]: 0.55

C[C@H](Nc1ncnc2c1ncn2[C@@H]1O[C@H](CO)[C@@H](O)[C@H]1O)c1ccccc1
k' [1]: 1.89
MPR [2]: 0.2

CN(C)c1ncnc2c1ncn2[C@@H]1O[C@H](CO)[C@@H](O)[C@H]1O
MPR [2]: 0.001

CC(C)CNc1ncnc2c1ncn2C1O[C@H](CO)[C@@H](O)[C@H]1O (stereo partly specified)
Amount bound [3]: 0.74 M/g
k' [1]: 1
MPR [2]: 0.75

OC[C@H]1OC(n2cnc3c(NC(C4CC4)C4CC4)ncnc32)[C@H](O)[C@@H]1O (stereo partly specified)
k' [1]: 2.68
MPR [2]: 1.5

OC[C@H]1O[C@@H](n2cnc3c(NC4CC5CCC4C5)ncnc32)[C@H](O)[C@@H]1O (stereo in doubt; 58) [listing 2 of 2 here]
Amount bound [3]: 2.09 M/g
k' [1]: 2.64

OC[C@H]1O[C@@H](n2cnc3cncnc32)[C@H](O)[C@@H]1O
MPR [2]: 0.023

CC[C@H](CO)Nc1ncnc2c1ncn2[C@@H]1O[C@H](CO)[C@@H](O)[C@H]1O
k' [1]: 0.4
MPR [2]: 0.77

CCCNc1ncnc2c1ncn2C1O[C@H](CO)[C@@H](O)[C@H]1O (stereo partly specified)
k' [1]: 0.57
MPR [2]: 0.64

C[C@H](CCc1ccccc1)Nc1ncnc2c1ncn2[C@@H]1O[C@H](CO)[C@@H](O)[C@H]1O
k' [1]: 6.11
MPR [2]: 0.19

CCCCCCNc1ncnc2c1ncn2C1O[C@H](CO)[C@@H](O)[C@H]1O (stereo partly specified)
k' [1]: 5.88
MPR [2]: 0.2

C=CCNc1ncnc2c1ncn2[C@@H]1O[C@H](CO)[C@@H](O)[C@H]1O
k' [1]: 0.36
MPR [2]: 0.23

CCCC(C)Nc1ncnc2c1ncn2C1O[C@H](CO)[C@@H](O)[C@H]1O (stereo partly specified)
k' [1]: 2.38
MPR [2]: 1.1

CC(C)(C)CCNc1ncnc2c1ncn2C1O[C@H](CO)[C@@H](O)[C@H]1O (stereo partly specified)
k' [1]: 4.71
MPR [2]: 0.084

CC[C@@H](CO)Nc1ncnc2c1ncn2[C@@H]1O[C@H](CO)[C@@H](O)[C@H]1O
k' [1]: 0.52
MPR [2]: 0.12

OC[C@H]1O[C@@H](n2cnc3c(NC4CCCCC4)ncnc32)[C@H](O)[C@@H]1O
Amount bound [3]: 1.3 M/g
k' [1]: 2.12

C[C@H](CNc1ncnc2c1ncn2[C@@H]1O[C@H](CO)[C@@H](O)[C@H]1O)c1ccccc1
k' [1]: 3
MPR [2]: 3

OC[C@H]1O[C@@H](n2cnc3c(NO)ncnc32)[C@H](O)[C@@H]1O
k' [1]: 0.16

C[C@@H](CCc1ccccc1)Nc1ncnc2c1ncn2[C@@H]1O[C@H](CO)[C@@H](O)[C@H]1O
k' [1]: 6.47
MPR [2]: 0.05

OC[C@H]1OC(n2cnc3c(NC(Cc4ccccc4)Cc4ccccc4)ncnc32)[C@H](O)[C@@H]1O (stereo partly specified)
k' [1]: 14.83
MPR [2]: 0.33

OC[C@H]1OC(n2cnc3c(NCC4CC4)ncnc32)[C@H](O)[C@@H]1O (stereo partly specified)
k' [1]: 0.71
MPR [2]: 0.58

CN(Nc1ncnc2c1ncn2C1O[C@H](CO)[C@@H](O)[C@H]1O)c1ccccc1 (stereo partly specified)
k' [1]: 0.93
MPR [2]: 1.8

OC[C@H]1OC(n2cnc3c(NCC(O)c4ccccc4)ncnc32)[C@H](O)[C@@H]1O (stereo partly specified)
k' [1]: 0.79
MPR [2]: 1.4

C[C@@H](Cc1ccccc1)Nc1ncnc2c1ncn2[C@@H]1OC(CO)[C@@H](O)[C@H]1O (single isomer, unassigned)
k' [1]: 2.61

OC[C@H]1O[C@@H](n2cnc3/c(=N\O)[nH]cnc32)[C@H](O)[C@@H]1O
MPR [2]: 0.16
